# Reference: publication PMC12120886 (Plant Biotechnology Journal, 2025)
# Assays:
# LcTPS3 = experiment: malachite green phosphate-release assay, Michaelis-Menten fit; type: biochemical, Liriodendron chinense; settings: 5 mM MgCl2, 50 mM MOPS pH 7.0 (optimum printed as pH 7.5), 35 °C, FPP 0-25 μM
# Method in brief: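 Recombinant His-tagged enzyme was expressed from pET-28a(+) in E. coli BL21(DE3) pLysS, induced with 1 mM IPTG at 16 °C for 16 h, and bead-purified. FPP (0–25 μM) was reacted with 5 mM MgCl2 in 50 mM MOPS pH 7.0 at 35 °C for 15 min. Phosphatase-released phosphate was read by malachite green at 620 nm. Km came from a Michaelis–Menten fit of initial velocity versus [FPP].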
# STpGMAS = molecular target: T1, STpGMAS (Tanacetum parthenium, UniProt F8UL80); experiment: GC-MS of germacrene A from yeast expressing the synthase with ERG20; type: cell-based; settings: S. cerevisiae JCR27, endogenous FPP
# T1 sequence (F8UL80 1-559): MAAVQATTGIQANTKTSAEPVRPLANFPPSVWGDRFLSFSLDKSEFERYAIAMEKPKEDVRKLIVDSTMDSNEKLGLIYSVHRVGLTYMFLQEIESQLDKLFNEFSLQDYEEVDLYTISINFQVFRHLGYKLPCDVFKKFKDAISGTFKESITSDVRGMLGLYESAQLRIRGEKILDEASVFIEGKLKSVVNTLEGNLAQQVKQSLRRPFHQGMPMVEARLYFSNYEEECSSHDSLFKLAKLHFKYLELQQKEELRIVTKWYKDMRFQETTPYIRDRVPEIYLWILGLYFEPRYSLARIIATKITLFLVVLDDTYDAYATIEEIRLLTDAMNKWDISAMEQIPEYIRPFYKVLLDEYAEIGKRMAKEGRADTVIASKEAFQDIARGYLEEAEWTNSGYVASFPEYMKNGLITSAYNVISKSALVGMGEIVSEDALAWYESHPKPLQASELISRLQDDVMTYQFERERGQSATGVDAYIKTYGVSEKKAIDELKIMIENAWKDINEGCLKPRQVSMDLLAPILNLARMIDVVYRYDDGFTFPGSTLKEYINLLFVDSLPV
# LsLTC2 = molecular target: T2, LsLTC2 (Lactuca sativa, UniProt Q8S3A5); experiment: as above; type: cell-based; settings: S. cerevisiae JCR27, endogenous FPP
# T2 sequence (Q8S3A5 1-557): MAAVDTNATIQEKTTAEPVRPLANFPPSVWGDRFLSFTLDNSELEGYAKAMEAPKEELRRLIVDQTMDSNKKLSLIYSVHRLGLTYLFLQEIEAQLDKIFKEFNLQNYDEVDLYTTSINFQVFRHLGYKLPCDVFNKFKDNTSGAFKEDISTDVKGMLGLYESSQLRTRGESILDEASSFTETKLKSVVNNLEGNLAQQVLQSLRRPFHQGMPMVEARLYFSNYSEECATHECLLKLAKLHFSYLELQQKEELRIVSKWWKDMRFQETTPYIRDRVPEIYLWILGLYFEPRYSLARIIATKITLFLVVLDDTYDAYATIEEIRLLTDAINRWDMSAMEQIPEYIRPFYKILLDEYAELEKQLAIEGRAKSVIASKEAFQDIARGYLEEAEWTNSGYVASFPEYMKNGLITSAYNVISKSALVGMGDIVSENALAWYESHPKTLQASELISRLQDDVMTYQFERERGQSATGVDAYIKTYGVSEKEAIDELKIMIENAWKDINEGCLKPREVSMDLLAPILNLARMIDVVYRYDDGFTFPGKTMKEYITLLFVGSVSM
smiles,measurement,setting,value
CC(C)=CCC/C(C)=C/CC/C(C)=C/COP(=O)(O)OP(=O)(O)O [FPP],Km,LcTPS3,17.7 ± 0.47 µM
same,GC-MS of germacrene A from yeast expressing the synthase with ERG20,STpGMAS,"co‐expressed LcTPS3, NPGAS, LsLTC2 and STpGMAS with a yeast–derived farnesyl diphosphate synthase (EGR20)"
same,GC-MS of germacrene A from yeast expressing the synthase with ERG20,LsLTC2,"co‐expressed LcTPS3, NPGAS, LsLTC2 and STpGMAS with a yeast–derived farnesyl diphosphate synthase (EGR20)"
